Assay [1] concerns the target Glutamate dehydrogenase 1, mitochondrial (Bos taurus, UniProt P00366). In words: Inhibition constant against mammalian glutamate dehydrogenase (GDH). The method in brief:
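Bovine liver GDH in 0.1 M sodium phosphate, pH 7.0, with 10 μM EDTA. NAD is the variable substrate. Rates are followed as the increase in A340 from NADH formation (ε 6.22 mM-1 cm-1). Ki is taken from Lineweaver-Burk plots by linear regression. At least duplicate runs.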

Assay [2] in a line: Apparent inhibition constant against mammalian malate dehydrogenase (MDH). The method in brief: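 LDH and MDH: 0.05 M Tris-HCl, pH 9.0. NAD is the variable substrate. Rates come from the rise in A340 as NADH forms (ε 6.22 mM-1 cm-1). Ki is estimated from Lineweaver-Burk plots by linear regression of slope and intercept. Assays run at least in duplicate.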

Sequence of Glutamate dehydrogenase 1, mitochondrial (P00366 whole entry): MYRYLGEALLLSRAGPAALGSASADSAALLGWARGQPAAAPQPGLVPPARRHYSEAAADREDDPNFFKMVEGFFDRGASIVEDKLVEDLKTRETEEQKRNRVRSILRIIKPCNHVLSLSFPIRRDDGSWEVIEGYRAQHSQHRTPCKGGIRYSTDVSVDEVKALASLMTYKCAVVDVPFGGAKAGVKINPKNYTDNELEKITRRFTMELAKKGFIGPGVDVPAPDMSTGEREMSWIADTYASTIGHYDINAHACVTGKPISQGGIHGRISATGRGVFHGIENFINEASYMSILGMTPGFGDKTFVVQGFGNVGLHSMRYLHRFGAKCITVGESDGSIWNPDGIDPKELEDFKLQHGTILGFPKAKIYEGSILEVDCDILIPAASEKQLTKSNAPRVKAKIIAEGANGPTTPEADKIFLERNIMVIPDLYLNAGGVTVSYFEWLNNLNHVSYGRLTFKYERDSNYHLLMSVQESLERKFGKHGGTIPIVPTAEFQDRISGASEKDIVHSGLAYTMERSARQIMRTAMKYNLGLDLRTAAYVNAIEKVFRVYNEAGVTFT

For the molecule `NC(=O)C1=CN(C2OC(COP(=O)(O)OP(=O)(O)OC[C@H]3O[C@@H](n4cnc5c(N)ncnc54)[C@H](O)[C@@H]3O)[C@H](O)[C@@H]2O)C=CC1` (stereo partly drawn), the Ki in assay [1] turned out to be 3.4 µM.
In the case of `NC(=O)c1cncc([C@@H]2O[C@H](COP(=O)(O)OP(=O)(O)OC[C@H]3O[C@@H](n4cnc5c(N)ncnc54)[C@H](O)[C@@H]3O)[C@@H](O)[C@H]2O)c1`, the Ki in assay [2] came out at 410 µM.
As to `NC(=O)c1cccc([C@@H]2O[C@H](COP(=O)(O)OP(=O)(O)OC[C@H]3O[C@@H](n4cnc5c(N)ncnc54)[C@H](O)[C@@H]3O)[C@@H](O)[C@H]2O)n1`, the Ki in assay [1] came to 50 µM.

The values are drawn from ChEMBL document CHEMBL1127319, “CNAD: a potent and specific inhibitor of alcohol dehydrogenase” (J Med Chem, 1994).
